PubChem BioAssay
The source made the active and inactive calls.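 The calls were made as follows, unless noted: active = viability loss from added drug above about 55%, and viability with drug at most 40%, in both replicates (limit read from the data, passing the limit was not always enough); inconclusive = both conditions met in only one replicate; inactive = neither replicate meets both conditions.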

Legend:
[1] = reducers of endogenous Her2 protein level, primary screen, SKBR3 breast tumor cells, AlphaScreen, ATP viability (AID 461;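 active = Her2 level under about 52% in both replicate screens, with viability over 70% of control, limit read from the data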;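 as to Her2 level: lower value means less Her2 protein in the cells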;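 as to viability: percent of carrier control wells set as 100% viability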); settings: 18-24 h, measured here: SKBR3 viability, ATP luminescence, at 10 µM
[2] = target: Receptor tyrosine-protein kinase erbB-2 (Homo sapiens) (UniProt P04626); test: as above; settings: 18-24 h, at 10 µM, stronger effect = lower value
Chain of Receptor tyrosine-protein kinase erbB-2 (Homo sapiens) (P04626 whole entry, looked up): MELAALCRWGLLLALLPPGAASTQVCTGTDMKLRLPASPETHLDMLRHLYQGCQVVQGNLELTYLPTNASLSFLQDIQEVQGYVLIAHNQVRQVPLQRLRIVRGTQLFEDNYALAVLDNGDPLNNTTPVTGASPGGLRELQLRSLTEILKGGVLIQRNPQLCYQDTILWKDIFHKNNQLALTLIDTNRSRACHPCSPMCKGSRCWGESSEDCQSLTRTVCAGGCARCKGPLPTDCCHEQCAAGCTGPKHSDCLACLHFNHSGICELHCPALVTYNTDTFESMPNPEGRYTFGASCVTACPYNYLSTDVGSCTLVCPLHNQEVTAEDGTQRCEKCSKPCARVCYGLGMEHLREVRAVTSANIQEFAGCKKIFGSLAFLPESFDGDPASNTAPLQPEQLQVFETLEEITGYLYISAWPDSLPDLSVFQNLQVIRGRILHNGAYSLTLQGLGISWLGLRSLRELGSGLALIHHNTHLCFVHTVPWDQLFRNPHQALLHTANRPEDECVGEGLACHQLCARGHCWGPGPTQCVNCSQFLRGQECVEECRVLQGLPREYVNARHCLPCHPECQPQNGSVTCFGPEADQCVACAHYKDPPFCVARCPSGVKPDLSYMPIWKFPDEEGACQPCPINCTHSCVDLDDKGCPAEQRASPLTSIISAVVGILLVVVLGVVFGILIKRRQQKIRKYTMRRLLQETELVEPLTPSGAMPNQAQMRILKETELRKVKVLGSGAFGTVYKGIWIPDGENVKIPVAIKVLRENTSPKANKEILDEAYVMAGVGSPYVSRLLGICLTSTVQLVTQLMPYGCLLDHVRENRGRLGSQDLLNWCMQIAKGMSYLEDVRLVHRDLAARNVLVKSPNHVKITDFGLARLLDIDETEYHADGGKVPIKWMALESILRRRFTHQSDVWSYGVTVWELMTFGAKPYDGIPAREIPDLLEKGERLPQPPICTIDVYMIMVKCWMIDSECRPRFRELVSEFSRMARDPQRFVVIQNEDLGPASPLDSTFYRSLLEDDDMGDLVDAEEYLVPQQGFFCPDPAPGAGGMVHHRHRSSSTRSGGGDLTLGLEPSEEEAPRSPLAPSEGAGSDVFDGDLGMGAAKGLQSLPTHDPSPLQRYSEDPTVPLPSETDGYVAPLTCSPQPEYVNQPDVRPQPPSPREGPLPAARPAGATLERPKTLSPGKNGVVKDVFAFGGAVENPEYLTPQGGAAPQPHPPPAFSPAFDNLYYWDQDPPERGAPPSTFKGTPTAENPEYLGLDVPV

[3] = SK-BR-3 cell growth inhibitors, pilot screen, 24 h, human (AID 572;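 active = viability at or below 10% of carrier control in both of two separate runs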;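 also: compound exposure lasted between 18 and 24 h rather than exactly 24 h; 100% = carrier-treated control wells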); settings: SK-BR-3 viability, CellTiter-Glo luminescence, at 10 µM, stronger effect = lower value
[4] = HUVEC growth inhibition – cell-based, human, primary screen (AID 575;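 active = viability at or below 30% in both replicate assays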;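 also: 100% = median of untreated cell wells with 0.1% DMSO on each plate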); settings: HUVEC proliferation, CellTiter-Glo luminescence, 72 h; at 10 µM; stronger effect = lower value
In short: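 System: primary human umbilical vein endothelial cells; Quantity: 1250 endothelial cells in each well; Buffer or medium: supplemented EBM, 2% fetal bovine serum; Doses: one dose, 10 µM final, 0.1% DMSO; Incubation: 72 h compound incubation; Technique: ATP-based CellTiter-Glo luminescent read; Evaluation: percent of median DMSO-control luminescence; Controls: vehicle and MePR control wells.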

[5] = growth inhibitors of H69AR lung tumor, primary screen, human, duplicate replicates (AID 580;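 active = viability at or under a set limit in both replicates, limit being median viability minus 3 SD, cut at about 48% in these data, passing the limit was not always enough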;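 also: 100% = mean luminescence of untreated wells and 0% = no signal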); settings: H69AR lung tumor cells viability, ATP luminescence, 72 h; at 10 µM; stronger effect = lower value
[6] = reversal of MRP1-mediated doxorubicin resistance, pilot screen, H69AR cells, doxorubicin co-treatment (AID 601); settings: CellTiter-Glo, 72 h, at 10 µM; for differential viability (reversal): stronger effect = higher value
[7] = 384-well plate pilot, post-Golgi transport modulator project, inhibition of yeast transport mutant growth (AID 636; in the data active = inhibition above about 31%); settings: absorbance 615 nm, about 18 h, stronger effect = higher value
[8] = growth suppression of yeast trafficking mutant, preliminary HTS, modulators of trafficking downstream of Golgi apparatus project, 1536-format plate, OD 615 nm (AID 637; in the data active = inhibition above about 30%); settings: yeast transport mutant growth, absorbance 615 nm, 18 h; stronger effect = higher value
[9] = H69AR cells + 2 uM doxorubicin, measured here: viability with 2 uM doxorubicin, stronger effect = lower value
[10] = H69AR cells, compound alone cytotoxicity

SMILES	viability [1]	Her2 level [2]	viability [3]	viability [4]	viability [5]	differential viability (reversal) ([6]; H69AR cells + 2 uM doxorubicin)	viability [6, 9]	viability [6, 10]	inhibition [7]	inhibition [8]
CCOC(=O)N1CCN(C(=O)c2ccc3nc4cc(Cl)ccc4c(=O)n3c2)CC1	91%	95% (inactive)	91% (inactive)	96% (inactive)	91.1% (inactive)	2.21% (inactive)	88.8%	91.1%	-3.07% (inactive)	2.1% (inactive)
CCOC(=O)N1CCC(N2C(=O)c3ccc(C(=O)NCc4ccco4)cc3C2=O)CC1	95.5%	94% (inactive)	95.5% (inactive)	79.6% (inactive)	85.9% (inactive)	4.97% (inactive)	81%	85.9%	0% (inactive)	-0.17% (inactive)
CN(Cc1ccccc1)C(=O)CNC(=O)Cn1cnc2ccccc2c1=O	100%	83% (inactive)	100% (inactive)	91.9% (inactive)	100% (inactive)	9.23% (inactive)	90.8%	100%	-3.11% (inactive)	-5.71% (inactive)
COc1ccc(N2CC(C(=O)Nc3ccc(F)cc3F)CC2=O)cc1 (stereo not given)	102%	93.5% (inactive)	102% (inactive)	108% (inactive)	96.6% (inactive)	5.19% (inactive)	91.4%	96.6%	-3.47% (inactive)	1.13% (inactive)
O=C(CCN1C(=O)C2C3C=CC(C3)C2C1=O)NC1CCCc2ccccc21 (stereo not given)	81%	90.5% (inactive)	81% (inactive)	76.7% (inactive)	94.2% (inactive)	6.45% (inactive)	87.7%	94.2%	-1.89% (inactive)	5.57% (inactive)
CCOC(=O)N1CCN(C(=O)CSCC(=O)Nc2nc(-c3ccc(OC)cc3)cs2)CC1	116%	104% (inactive)	116% (inactive)	77.8% (inactive)	94.9% (inactive)	1.77% (inactive)	93.1%	94.9%	-1.3% (inactive)	-6.89% (inactive)
CC(C)CCn1c(N)c(S(=O)(=O)c2cccs2)c2nc3ccccc3nc21	171%	43% (active)	171% (inactive)	49.8% (inactive)	42.9% (active)	-14.9% (inactive)	57.7%	42.9%	-3.95% (inactive)	-3.17% (inactive)
O=C(CSc1nnc(CNC(=O)c2c(F)cccc2Cl)o1)c1ccccc1	94.5%	107% (inactive)	94.5% (inactive)	112% (inactive)	92.1% (inactive)	-1.57% (inactive)	93.7%	92.1%	0.38% (inactive)	-0.67% (inactive)
CC(C)(C)Nc1nc(NC(C)(C)C)nc(-n2ccnc2)n1	122%	80% (inactive)	122% (inactive)	69% (inactive)	88.6% (inactive)	1.06% (inactive)	87.6%	88.6%	-0.26% (inactive)	10.8% (inactive)
CN1/C(=C\C(=O)C(F)F)C(C)(C)c2ccccc21	90%	100% (inactive)	90% (inactive)	99.5% (inactive)	107% (inactive)	19.5% (inactive)	87.4%	107%	-0.53% (inactive)	1.77% (inactive)
CCc1ccccc1OCCCCCNCCO	85.5%	91% (inactive)	85.5% (inactive)	93.3% (inactive)	81.8% (inactive)	-5.63% (inactive)	87.4%	81.8%	-2.05% (inactive)	-1.5% (inactive)
O=C(CNc1ccc(Oc2ccccc2)cc1)N1CCOCC1	92.5%	95.5% (inactive)	92.5% (inactive)	92.1% (inactive)	105% (inactive)	4.96% (inactive)	100%	105%	-7.81% (inactive)	6.98% (inactive)
CCC(=O)N1CCc2cc(S(=O)(=O)CCC(=O)Nc3ccc(C)c(F)c3)ccc21	100%	98.5% (inactive)	100% (inactive)	91.6% (inactive)	83.3% (inactive)	2.27% (inactive)	81.1%	83.3%	-4% (inactive)	1.8% (inactive)
CCn1cc(C2=NCC(C)O2)c2ccccc21 (stereo not given)	96.5%	83% (inactive)	96.5% (inactive)	74.8% (inactive)	93.5% (inactive)	3.18% (inactive)	90.3%	93.5%	-5.54% (inactive)	-0.32% (inactive)
COc1ccc(CN(C(=O)c2oc3ccccc3c2C)C2CCS(=O)(=O)C2)cc1 (stereo not given)	86%	112% (inactive)	86% (inactive)	83.6% (inactive)	90.5% (inactive)	8.78% (inactive)	81.7%	90.5%	-4.13% (inactive)	-11.1% (inactive)
O=C(CCSc1nnc(-c2ccncc2)o1)Nc1ccccc1	90.5%	80.5% (inactive)	90.5% (inactive)	108% (inactive)	100% (inactive)	10.3% (inactive)	89.8%	100%	-0.79% (inactive)	5.27% (inactive)
